Data set [1] concerns A549. As to the kind of experiment: Cytotoxicity against human A549 cells incubated with 125 uM compound for 12 hrs followed by pre-irradiated 30 to 6 Gy/min X-ray irradiation measured after 72 hrs under hypoxic conditions by microplate reader method. It counts as functional, cell-based. An outline of the steps:
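A549 cells seeded at 1500 cells/well and held 6 h at 37 °C under hypoxia (<0.3% O2). Compound added, then 12 h hypoxic incubation at 37 °C. Plates kept hypoxic and X-irradiated at 6 Gy, then incubated 72 h aerobically. Viability read by WST-8 (CCK-8). Mean ± S.D., n = 9.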

Data set [2] in a line: Radiation stability assessed as compound decomposition at 100 uM after exposing to 6.0 Gy/min X-ray irradiation aqueous solution containing 2-methyl-2-propanol under hypoxic conditions by HPLC. It counts as physicochemical. The following applies: buffer.
The nature of data set [3]: Radiation stability assessed as 5-fluorodeoxyuridine formation at 100 uM after exposing to 6.0 Gy/min X-ray irradiation aqueous solution containing 2-methyl-2-propanol under hypoxic conditions by HPLC. It counts as physicochemical. The following applies: buffer.
The nature of data set [4]: Radiation stability assessed as compound decomposition at 100 uM after exposing to 6.0 Gy/min X-ray irradiation aqueous solution containing 2-methyl-2-propanol under aerobic conditions by HPLC. Format: physicochemical. The following applies: buffer.
A short description of data set [5]: Radiation stability assessed as 5-fluorodeoxyuridine formation at 100 uM after exposing to 6.0 Gy/min X-ray irradiation aqueous solution containing 2-methyl-2-propanol under aerobic conditions by HPLC. The following applies: buffer. Format: physicochemical.
Data set [6] has as its system A549. As to the kind of experiment: Cytotoxicity against human A549 cells after 72 hrs by microplate reader method. The following applies: A549, 72 h. It counts as functional, cell-based. The method, boiled down:
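A549 cells grown in DMEM with 10% FBS and 1% streptomycin/penicillin, seeded at 1500 cells/well, cultured 24 h at 37 °C in 5% CO2/95% air. Exposed to a concentration series under aerobic conditions for 72 h. Viability read by WST-8 (CCK-8) after 30 min at 37 °C; IC50 estimated from viability curves.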

Data set [7] concerns A549. As to the kind of experiment: Cytotoxicity against human A549 cells exposed to 1 uM compound pre-irradiated 30 to 120 Gy/min X-ray irradiation measured after 72 hrs under aerobic conditions by microplate reader method. It counts as functional, cell-based. The method, boiled down:
(§1)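 Compound dissolved in DMEM and X-irradiated (6.0 Gy/min) in a sealed glass ampoule at ambient temperature, under hypoxic or aerobic conditions. A549 cells were seeded at 1500 cells/well and grown 24 h at 37 °C aerobically, then incubated with the irradiated solution aerobically for 72 h. Viability read by WST-8 (CCK-8). Mean ± S.D., n = 6.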

The subject of data set [8] is A549. As to the kind of experiment: Cytotoxicity against human A549 cells exposed to 1 uM compound pre-irradiated 30 to 120 Gy/min X-ray irradiation measured after 72 hrs under hypoxic conditions by microplate reader method. Format: functional, cell-based. An outline of the steps: as §1

Calls of active or inactive are those of the source. The calls are words filed in the database; no cut-off is given here.

A word on the IC50: it is the concentration that inhibits the measured activity by half. Higher therefore signals a need for much substance. In the case of `O=C(Cn1c(=O)c(F)cn([C@H]2C[C@H](O)[C@@H](CO)O2)c1=O)Cn1c(=O)c(F)cn([C@H]2C[C@H](O)[C@@H](CO)O2)c1=O`, the result in data set [1] and in data set [7] was inactive. Further, the values for the Drug degradation in data set [2] and in data set [4] were 319.1 nmol/J and 173.6 nmol/J, respectively. Further, the figures for the Drug metabolism in data set [3] and in data set [5] were 125.9 nmol/J and 14.5 nmol/J, respectively. The compound also showed an IC50 in data set [6] of 4660 nM. Also, in data set [8], the outcome was Active.

Regarding `O=c1c(F)cn([C@H]2C[C@H](O)[C@@H](CO)O2)c(=O)n1CCCn1c(=O)c(F)cn([C@H]2C[C@H](O)[C@@H](CO)O2)c1=O`, the values for the Drug degradation in data set [2] and in data set [4] were 148.8 nmol/J and 140.3 nmol/J, respectively. The figures for the Drug metabolism in data set [3] and in data set [5] were less than 1 nmol/J and 1.4 nmol/J, respectively.

For the compound `CC(C(=O)C(C)n1c(=O)c(F)cn([C@H]2C[C@H](O)[C@@H](CO)O2)c1=O)n1c(=O)c(F)cn([C@H]2C[C@H](O)[C@@H](CO)O2)c1=O` (stereo not given in full), the figures for the Drug degradation in data set [2] and in data set [4] were 291 nmol/J and 177.2 nmol/J, respectively. For the same compound, the Drug metabolism came out at 115.3 nmol/J in data set [3] and 26.2 nmol/J in data set [5]. The 50% inhibitory concentration (IC50) in data set [6] is 1040 nM.

On to `O=c1[nH]c(=O)n([C@H]2C[C@H](O)[C@@H](CO)O2)cc1F` [FLOXURIDINE], for which it took 12.4 nM to reach half-maximal inhibition in data set [6] (IC50).

`CC(=O)Cn1c(=O)c(F)cn([C@H]2C[C@H](O)[C@@H](CO)O2)c1=O`: the Drug degradation in data set [2] is 312.5 nmol/J. Further, the Drug metabolism in data set [3] was determined as 50.9 nmol/J.

The record behind these values is ChEMBL document CHEMBL2069254, “Synthesis and one-electron reduction characteristics of radiation-activated prodrugs possessing two 5-fluorodeoxyuridine units” (Bioorg Med Chem, 2012).
